The structures appear in SMILES notation.

In data set [1] the target is T1, Human immunodeficiency virus type 1 integrase (Human immunodeficiency virus 1, UniProt Q7ZJM1). In words: Inhibition of HIV1 integrase strand transfer activity using 5'[digoxigenin]-GACCCTTTTAGTCAGTGTGGAAAATCTCTAGCA-3' as substrate incubated for 1 hr by ELISA. The procedure, abridged:
(§1)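 ELISA with a 3'-biotin oligo and a 5'-digoxigenin partner oligo. Overall assay uses the full complementary oligo; strand transfer uses a precleaved oligo lacking the 3'-GT. Integrase at 160 nM final, annealed oligos 7 nM, in 10 mM MgCl2, 5 mM DTT, 20 mM HEPES pH 7.5, 0.5% PEG, 15% DMSO. Run 1 h at 37 °C, products denatured with NaOH, detected on avidin plates.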

The nature of data set [2]: Cytotoxicity against human MT4 cells assessed as reduction in cell viability by MTT assay. In kind it is cell-based. The procedure, abridged:
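MT-4 cell viability was measured by MTT reduction, run in parallel with the antiviral assay using 5-fold serial compound dilutions. CC50 is the concentration reducing viability by 50%.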
For orientation: Tetrazolium dyes change colour on reduction, which living cells bring about.

Data set [3] relates to Human immunodeficiency virus 1. Kind of data set: Antiviral activity against HIV1 3B infected in human MT4 cells assessed as reduction in virus-induced cytopathic effect by MTT assay. In kind it is functional, organism-based. Particulars: Human immunodeficiency virus 1, 3B. The procedure, abridged:
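MT-4 cells infected with 100-300 CCID50 of HIV-1 IIIB, in the presence of 5-fold serial dilutions of compound. Cytopathic effect read by MTT reduction to formazan, measured spectrophotometrically. EC50 is the concentration giving 50% protection against virus-induced CPE.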

The target in data set [4] is T1, Human immunodeficiency virus type 1 integrase. In words: Inhibition of HIV1 integrase using 3'-biotin-labelled and 5'-digoxigenin-labelled oligonucleotide substrate incubated for 1 hr by ELISA. The procedure, abridged: as §1
In general terms: ELISA stands for enzyme-linked immunosorbent assay.

A short description of data set [5]: Therapeutic index, ratio of CC50 for human MT4 cells to EC50 for HIV1 3B infected in human MT4 cells. Format: cell-based. Conditions: read-out: Ratio CC50/EC50. Put shortly: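 Ratio of CC50 to EC50. Both were determined in parallel by MTT in MT-4 cells, with the EC50 measured against HIV-1 IIIB cytopathic effect.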
Data set [6] in a line: Inhibition of recombinant HIV1 reverse transcriptase RNase H activity using calf thymus ssDNA-[3H]-RNA as template/primer incubated for 10 mins. Set-up: species or system Human immunodeficiency virus 1. Put shortly:
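Recombinant HIV-1 RT (4.5 pmol) preincubated with compound 10 min at 37 °C. Then reacted 10 min at 37 °C with [3H]-RNA/calf thymus DNA hybrid (20,000 cpm) in 50 mM Tris-HCl pH 8.0, 10 mM DTT, 6 mM MgCl2, 80 mM KCl. Stopped with cold TCA/pyrophosphate; released radioactivity taken by subtraction from undigested control.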

For data set [7], the system named is Human immunodeficiency virus 1. Kind of data set: Antiviral activity against HIV1 3B infected in human MT4 cells at 50 to 100 times antiviral EC50 added 1 to 25 hrs post infection assessed as time required for loss of inhibition of viral replication measured at 30 hrs post infection by p24 ELISA method. Format: functional.
For data set [8], the system named is Human immunodeficiency virus 1. In words: Selectivity ratio of EC50 for raltegravir resistant HIV1 harboring integrase G140S/Q148H double mutant infected in human MT4 cells to EC50 for wild type HIV1 3B infected in human MT4 cells. In kind it is functional. Put shortly: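 MT-4 cells were infected with 100–300 CCID₅₀ of virus stock (titrated in MT-4 cells) in the presence of 5-fold serial drug dilutions. EC₅₀ is the concentration giving 50% protection against virus-induced cytopathic effect, read by MTT reduction (MT-4/MTT assay). The value is the fold-change in EC₅₀ for each mutant strain relative to the wild-type HIV-1 strain.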

T1 sequence (Q7ZJM1 whole entry): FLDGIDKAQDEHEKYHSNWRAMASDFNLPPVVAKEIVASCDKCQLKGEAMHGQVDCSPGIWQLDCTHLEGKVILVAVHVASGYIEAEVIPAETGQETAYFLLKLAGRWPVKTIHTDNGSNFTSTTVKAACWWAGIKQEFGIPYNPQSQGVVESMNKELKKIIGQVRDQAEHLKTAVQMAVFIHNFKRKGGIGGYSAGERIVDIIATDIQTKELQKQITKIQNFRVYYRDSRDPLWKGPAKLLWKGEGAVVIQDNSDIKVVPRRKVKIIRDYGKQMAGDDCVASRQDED

In the case of `O=C(NC1CC1)C1C(=O)N(O)C(=O)c2ccccc21` (stereo unspecified), the IC50 in data set [1] came to 4 µM; in data set [4], 2.13 µM. Moreover, in data set [2], the CC50 was more than 250 µM. The EC50 in data set [3] stood at 42.7 µM. In addition, the selectivity ratio in data set [5] is more than 6.

Take `CC(C)(C)NC(=O)C1C(=O)N(O)C(=O)c2ccccc21` (stereo unspecified): the IC50 turned out to be 4.46 µM in data set [1] and 4.45 µM in data set [4]. Further, the CC50 in data set [2] was 142 µM. The EC50 in data set [3] is more than 142 µM.

For the compound `CCCCCCCNC(=O)C1C(=O)N(O)C(=O)c2ccccc21` (stereo unspecified), the IC50 in data set [1] stood at 1.05 µM; in data set [6] it was 23.2 µM; in data set [4], 0.86 µM. Further, the CC50 in data set [2] came out at 110 µM. In data set [3], the EC50 worked out at 32.5 µM. For the same compound, the selectivity ratio in data set [5] came to 3.4.

Take `O=C(C1C(=O)N(O)C(=O)c2ccccc21)N1CCCCC1` (stereo unspecified): the IC50 was found to be 9.1 µM in data set [1] and 8.12 µM in data set [4]. The half-maximal cytotoxic concentration (CC50) in data set [2] stood at 120 µM. For the same compound, the EC50 in data set [3] is more than 120 µM.

On to `CCCCCCCCCNC(=O)C1C(=O)N(O)C(=O)c2ccccc21` (stereo unspecified), for which the IC50 in data set [1] stood at 6.67 µM; in data set [4], 6.65 µM. Moreover, in data set [2], the cytotoxic concentration (CC50) came out at 88.5 µM. Also, the EC50 in data set [3] came to 29 µM. The selectivity ratio in data set [5] is 3.

As to `CCCCNC(=O)C1C(=O)N(O)C(=O)c2ccccc21` (stereo unspecified), the half-maximal inhibitory concentration (IC50) in data set [1] stood at 0.48 µM; in data set [6], 15.1 µM; in data set [4] it was 0.66 µM. Further, in data set [2], the CC50 turned out to be 128 µM. The EC50 in data set [3] came out at 9.2 µM. In addition, the selectivity ratio in data set [5] is 14.

`CC(C)NC(=O)C1C(=O)N(O)C(=O)c2ccccc21` (stereo unspecified): the concentration for half-maximal inhibition (IC50) in data set [1] is 5.05 µM; in data set [4], 4.43 µM. Moreover, in data set [2], the CC50 was 162 µM. Further, in data set [3], the EC50 was 30.2 µM. In addition, the selectivity ratio in data set [5] was found to be 5.4.

Take `O=C(NC1CCCCC1)C1C(=O)N(O)C(=O)c2ccccc21` (stereo unspecified): the 50% inhibitory concentration (IC50) in data set [1] was determined as 3.36 µM; in data set [4] it was 0.7 µM. Besides, in data set [2], the CC50 was more than 250 µM. In data set [3], the EC50 came to 80.2 µM. Further, the selectivity ratio in data set [5] was more than 3.

In the case of `Cc1cn([C@H]2C[C@H](N=[N+]=[N-])[C@@H](CO)O2)c(=O)[nH]c1=O` [ZIDOVUDINE], the Time in data set [7] amounted to 4 h.

`O=C(NC1CCCC1)C1C(=O)N(O)C(=O)c2ccccc21` (stereo unspecified): the 50% inhibitory concentration (IC50) in data set [1] was 3.63 µM; in data set [4], 1.36 µM. Besides, in data set [2], the CC50 is more than 250 µM. Besides, the EC50 in data set [3] was 61.9 µM. In data set [5], the selectivity ratio was more than 4.

In the case of `CC(C)c1nc(CN(C)C(=O)N[C@H](C(=O)N[C@@H](Cc2ccccc2)C[C@H](O)[C@H](Cc2ccccc2)NC(=O)OCc2cncs2)C(C)C)cs1` [RITONAVIR], the Time in data set [7] was determined as 25 h.

For `CCCCCNC(=O)C1C(=O)N(O)C(=O)c2ccccc21` (stereo unspecified), the IC50 came to 0.53 µM in data set [1] and 0.65 µM in data set [4]. Besides, the CC50 in data set [2] amounted to 130 µM. Besides, the EC50 in data set [3] was 10.7 µM. Also, the selectivity ratio in data set [5] stood at 12.1.

On to `CCN(CC)C(=O)C1C(=O)N(O)C(=O)c2ccccc21` (stereo unspecified), for which the results for the IC50 in data set [1] and in data set [4] were 206 µM and 123 µM, respectively. The CC50 in data set [2] came to 28 µM. The EC50 in data set [3] was more than 28 µM.

With `CCCCCCCCNC(=O)C1C(=O)N(O)C(=O)c2ccccc21` (stereo unspecified), the IC50 was 9.13 µM in data set [1] and 9.05 µM in data set [4]. For the same compound, in data set [2], the CC50 is 98.5 µM. In data set [3], the EC50 was 28 µM. Also, the selectivity ratio in data set [5] worked out at 3.5.

Consider `CCCCN(C)C(=O)C1C(=O)N(O)C(=O)c2ccccc21` (stereo unspecified), for which the values for the IC50 in data set [1] and in data set [4] were 8.7 µM and 8.66 µM, respectively. Besides, in data set [2], the CC50 came to 63.8 µM. For the same compound, in data set [3], the EC50 was more than 63.8 µM.

Turning to `C[C@@H]1CCO[C@H]2Cn3cc(C(=O)NCc4ccc(F)cc4F)c(=O)c(O)c3C(=O)N12` [DOLUTEGRAVIR], the “Ratio EC50” value in data set [8] is 5.

Take `CCCNC(=O)C1C(=O)N(O)C(=O)c2ccccc21` (stereo unspecified): the IC50 in data set [1] was found to be 1.99 µM; in data set [4] it was 1.82 µM. Besides, the CC50 in data set [2] came out at 131 µM. In data set [3], the EC50 was determined as 28 µM. In addition, in data set [5], the selectivity ratio was 4.7.

The term IC50 denotes the concentration that gives 50% inhibition. Broadly, the CC50 is the concentration at which the toxic effect on the cells reaches its halfway point. In general, EC50 refers to the concentration giving half of the maximal effect.
